Laboratory results: ChEMBL document CHEMBL1130159, “Chlorogenic acid and synthetic chlorogenic acid derivatives: novel inhibitors of hepatic glucose-6-phosphate translocase” (J Med Chem, 1997)

Test system: not listed separately
Assay: Inhibition glucose-6-phosphate hydrolysis in highly intact microsomal preparations obtained from livers of 20-h fasted rats.
Format: functional, microsomes, Rattus norvegicus, Liver, Microsome
Details: not given
Summary of the method: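 Male Wistar rats (160-180 g), fasted 20 h; liver microsomes by differential centrifugation, intactness usually above 97% (1 mM mannose 6-phosphate). 100 μg protein, 1 mM glucose 6-phosphate, 250 mM sucrose/50 mM HEPES pH 7.0, 10 min, 22 °C, compound 0.1-1000 μM (MeOH stock). Phosphate read at 630 nm, background-corrected; IC50 by nonlinear least-squares; at least two experiments.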

Going from `O=C(COc1ccccc1)O[C@@H]1C[C@](OCCCc2ccc(Cl)cc2)(C(=O)O)C[C@@H](O)[C@H]1O` to `O=C(O[C@@H]1C[C@](OCCCc2ccc(Cl)cc2)(C(=O)O)C[C@@H](O)[C@H]1O)c1snnc1-c1ccccc1`, the IC50 falls from 12 µM to 4.5 µM (2.7-fold).

`O=C(/C=C/c1ccc(O)c(O)c1)O[C@@H]1C[C@](O)(C(=O)O)C[C@@H](O)[C@H]1O` [CHLOROGENIC ACID] and `O=C(/C=C/c1ccc(O)cc1)O[C@@H]1C[C@](O)(C(=O)O)C[C@@H](O)[C@H]1O` are within 1.5-fold of each other in IC50: 230 µM for the first, 250 µM for the second.

`CO[C@@]1(C(=O)O)C[C@@H](O)[C@@H](O)[C@H](OC(=O)/C=C/c2ccc(O)cc2)C1` and `C#CCO[C@@]1(C(=O)O)C[C@@H](O)[C@@H](O)[C@H](OC(=O)/C=C/c2ccc(O)cc2)C1` are within 1.5-fold of each other in IC50: 280 µM for the first, 230 µM for the second.

Going from `O=C(O[C@@H]1C[C@](OCCCc2ccc(Cl)cc2)(C(=O)O)C[C@@H](O)[C@H]1O)C1CCCCC1` to `CC(C)CCC(=O)O[C@@H]1C[C@](OCCCc2ccc(Cl)cc2)(C(=O)O)C[C@@H](O)[C@H]1O`, the IC50 rises from 8.9 µM to 41 µM (4.6-fold).

`O=C(/C=C/c1ccc(O)c(O)c1O)O[C@@H]1C[C@](O)(C(=O)O)C[C@@H](O)[C@H]1O` and `O=C(/C=C/c1ccsc1)O[C@@H]1C[C@](O)(C(=O)O)C[C@@H](O)[C@H]1O` are within 1.5-fold of each other in IC50: 310 µM for the first, 380 µM for the second.

First: O=C(/C=C/c1ccc(O)cc1)O[C@@H]1C[C@](OCCCCc2ccc(Cl)cc2)(C(=O)O)C[C@@H](O)[C@H]1O
Second: O=C(/C=C/c1ccc(O)cc1)O[C@@H]1C[C@](OCCCc2ccc(Cl)cc2)(C(=O)O)C[C@@H](O)[C@H]1O
The IC50 of the first is 34-fold higher: 85 µM for the first, 2.5 µM for the second.

Compared with `O=C(/C=C/c1ccc(O)cc1)O[C@@H]1C[C@](OCc2cccs2)(C(=O)O)C[C@@H](O)[C@H]1O`, `O=C(/C=C/c1ccc(O)cc1)O[C@@H]1C[C@](OCc2ccccc2)(C(=O)O)C[C@@H](O)[C@H]1O` is 1.7-fold higher in IC50: 110 µM for the first, 190 µM for the second. The first is the more potent here.

Compared with `O=C(/C=C/c1cccnc1)O[C@@H]1C[C@](O)(C(=O)O)C[C@@H](O)[C@H]1O`, `O=C(CCc1ccc(O)c(O)c1)O[C@@H]1C[C@](O)(C(=O)O)C[C@@H](O)[C@H]1O` is lower in IC50: over 1000 µM for the first, 680 µM for the second.

Going from `O=C(/C=C/c1ccc(O)cc1)O[C@@H]1C[C@](OCCCc2ccccc2)(C(=O)O)C[C@@H](O)[C@H]1O` to `COc1cccc(CO[C@@]2(C(=O)O)C[C@@H](O)[C@@H](O)[C@H](OC(=O)/C=C/c3ccc(O)cc3)C2)c1`, the IC50 rises from 31 µM to 47 µM (1.5-fold). The first is the more potent here.

Going from `C=Cc1ccc(C(=O)O[C@@H]2C[C@](OCCCc3ccc(Cl)cc3)(C(=O)O)C[C@@H](O)[C@H]2O)cc1` to `O=C(/C=C/c1ccc(O)cc1)O[C@@H]1C[C@](OCc2ccc(-c3ccccc3)cc2)(C(=O)O)C[C@@H](O)[C@H]1O`, the IC50 rises from 1.3 µM to 21 µM (16-fold).

Species on record: Rattus norvegicus
Assay: Percent inhibition against glucose-6-phosphate hydrolysis in highly intact microsomal preparations obtained from livers of 20-h fasted rats at 0.25 mM
Format: functional, microsomes
Details: Liver, Microsome
Summary of the method: (§1)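 Intact microsomes from 20-h-fasted male Wistar rat liver; 100 μg protein incubated 10 min at 22 °C with 1 mM glucose 6-phosphate in pH 7.0 sucrose/HEPES buffer, ≤1.25% methanol. Released phosphate measured colorimetrically at 630 nm after background subtraction. Percent inhibition versus vehicle control; representative of at least two independent experiments.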

Work on `O=C(/C=C/c1ccc(O)cc1)O[C@@H]1CC(C(=O)O)=C[C@@H](O)[C@H]1O` yielded an inhibition of 50%.

Species on record: Rattus norvegicus
Assay: Percent inhibition against glucose-6-phosphate hydrolysis in highly intact microsomal preparations obtained from livers of 20-h fasted rats at 1 mM
Format: functional, microsomes
Details: Liver, Microsome
Summary of the method: as §1

Compared with `O=C(/C=C/c1ccc(O)cc1)O[C@@H]1C[C@](O)(C(=O)O)[C@@H](O)[C@@H](O)[C@H]1O`, `O=C(/C=C/c1ccc(O)c(O)c1)O[C@@H]1C[C@@](O)(C(=O)O)[C@H](O)[C@@H](O)[C@H]1O` is lower in inhibition: 30% for the first, 10% for the second.

Going from `O=C(/C=C/c1ccc(O)cc1)O[C@@H]1C[C@H](C(=O)O)CC[C@H]1O` to `CCO[C@@]1(C(=O)O)C[C@@H](O)[C@@H](O)[C@H](OC(=O)/C=C/c2ccc(O)cc2)C1`, the inhibition rises from 20% to 38%.

Going from `O=C(/C=C/c1ccc(O)cc1)N[C@@H]1CC(C(=O)O)=C[C@@H](O)[C@H]1O` to `COC(=O)[C@]1(O)C[C@@H](O)[C@@H](O)[C@H](OC(=O)/C=C/c2ccc(O)c(O)c2)C1`, the inhibition rises from 15% to 50%.

Species on record: Rattus norvegicus
Assay: Percent inhibition against glucose-6-phosphate hydrolysis in highly intact microsomal preparations obtained from livers of 20-h fasted rats at 0.23 mM
Format: functional, microsomes
Details: Liver, Microsome
Summary of the method: as §1

For `O=C(/C=C/c1ccc(O)cc1)O[C@@H]1C[C@H](C(=O)O)C[C@@H](O)[C@H]1O`, the inhibition was 50%.
